Laboratory results as given in ChEMBL document CHEMBL1149113 (J Med Chem, 2004).
pIC50: −log10 of the molar value.

What was measured:
B2 bradykinin receptor [1] = target: T1, B2 bradykinin receptor (Cavia porcellus, UniProt O70526); test: In vitro inhibitory activity towards bradykinin receptor B2 using [3H]BK (0.06 nM) as a radioligand in guinea pig ileum membrane preparation; format: cell membranes
T1 sequence (O70526 whole entry): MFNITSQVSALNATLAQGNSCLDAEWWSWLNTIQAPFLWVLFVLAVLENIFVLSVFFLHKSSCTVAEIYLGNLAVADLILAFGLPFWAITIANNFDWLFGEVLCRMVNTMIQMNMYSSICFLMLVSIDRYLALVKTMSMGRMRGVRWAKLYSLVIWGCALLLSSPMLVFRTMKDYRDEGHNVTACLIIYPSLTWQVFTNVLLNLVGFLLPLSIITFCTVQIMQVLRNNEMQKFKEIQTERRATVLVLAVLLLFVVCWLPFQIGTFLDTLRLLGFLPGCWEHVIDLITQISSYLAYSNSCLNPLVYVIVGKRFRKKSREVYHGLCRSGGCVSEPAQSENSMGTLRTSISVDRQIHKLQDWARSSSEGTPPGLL
Summary of the method: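 Ileal membranes from male Hartley guinea pigs, prepared in TES/1,10-phenanthroline pH 6.8 with 100000 g pellet. Membranes (0.2 mg protein/mL) incubated with [3H]BK and varying compound concentrations 60 min at room temperature in binding buffer with bacitracin, DTT, captopril, BSA. Filter harvest, scintillation counting; nonspecific with 1 μM BK. IC50 as mean of ≥3 determinations.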

B2 bradykinin receptor [2] = target: T2, B2 bradykinin receptor (Homo sapiens, UniProt P30411); test: In vitro inhibitory activity towards human bradykinin receptor B2 expressed in CHO cells using [3H]BK (1.0 nM) as a radioligand; format: cell-based
T2 sequence (P30411 whole entry): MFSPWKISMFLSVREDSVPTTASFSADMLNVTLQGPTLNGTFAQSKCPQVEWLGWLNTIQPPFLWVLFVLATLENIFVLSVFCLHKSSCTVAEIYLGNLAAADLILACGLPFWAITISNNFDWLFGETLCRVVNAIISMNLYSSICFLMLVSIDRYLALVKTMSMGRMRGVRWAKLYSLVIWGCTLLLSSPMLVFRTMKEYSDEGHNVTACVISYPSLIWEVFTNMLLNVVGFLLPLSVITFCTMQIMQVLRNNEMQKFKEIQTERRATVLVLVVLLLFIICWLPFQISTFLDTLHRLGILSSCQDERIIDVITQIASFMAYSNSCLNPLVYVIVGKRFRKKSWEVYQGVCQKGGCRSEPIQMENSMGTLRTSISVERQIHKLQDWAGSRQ
Summary of the method: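 Stably transfected CHO (dhfr-) cells seeded at 3.0 × 10^4 cells/well, cultured 1 day, then incubated with test compounds for 2 h at 4 °C. Binding buffer was HEPES/N-methyl-D-glucamine pH 7.2 with bacitracin, enalaprilat and BSA. Cells solubilized in SDS/NaOH and counted by scintillation; nonspecific binding with 1 μM unlabeled BK. Run three times.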

Cavia porcellus [3] = test: Compound was evaluated for percentage inhibition against BK-induced bronchoconstriction in anesthetized guinea pig, intravenously at a concentration of 1 mg/kg; format: functional; details: route intravenous
Summary of the method: (§1)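 Male Hartley guinea pigs (470-750 g), fasted overnight, pentobarbital 30 mg/kg ip, tracheal and jugular cannulation, ventilated 10 mL/kg at 60 breaths/min; alcuronium 0.5 mg/kg iv, propranolol 10 mg/kg sc. BK 5 μg/kg iv; compound in 5% citric acid iv 25 min later, BK repeated 5 min after drug. Peak insufflation pressure rise (Konzett-Rossler); % inhibition vs vehicle, n=3-4.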

Cavia porcellus [4] = test: Compound was evaluated for percentage inhibition against BK-induced bronchoconstriction in anesthetized guinea pig, intravenously at a concentration of 10 mg/kg; format: functional; details: route intravenous; summary of the method: as §1

pIC50 (B2 bradykinin receptor [1]) | pIC50 (B2 bradykinin receptor [2]) | Structure (SMILES) | inhibition in vivo at 1 mg/kg (Cavia porcellus [3]) | inhibition in vivo at 10 mg/kg (Cavia porcellus [4])
8.74 | 8.49 | CNC(=O)c1ccc(/C=C/C(=O)NCC(=O)N(C)c2ccc(Cl)c(COc3cccc4c(N(C)C)cc(C)nc34)c2Cl)cc1 | – | –
8.54 | 8.68 | Cc1cc(N(C)C)c2cccc(OCc3c(Cl)ccc(N(C)C(=O)CNC(=O)/C=C/c4ccc(C(=O)N(C)C)cc4)c3Cl)c2n1 | – | –
8.43 | 9.55 | CNC(=O)c1ccc(/C=C/C(=O)NCC(=O)N(C)c2ccc(Cl)c(COc3cccc4c(-n5ccnc5)cc(C)nc34)c2Cl)cc1 | – | –
8.57 | 9.77 | CNC(=O)c1ccc(/C=C/C(=O)NCC(=O)N(C)c2ccc(Cl)c(COc3cccc4c(-n5cccn5)cc(C)nc34)c2Cl)cc1 | – | –
8.52 | 9.59 | Cc1cc(-n2ccnc2)c2cccc(OCc3c(Cl)ccc(-n4cccc4CNC(=O)/C=C/c4ccc(C(=O)N(C)C)cc4)c3Cl)c2n1 | 46% | –
8.36 | 9.64 | CNC(=O)c1ccc(/C=C/C(=O)NCC(=O)N(C)c2ccc(Cl)c(COc3cccc4c(-n5cncn5)cc(C)nc34)c2Cl)cc1 | – | –
8.37 | 9.46 | Cc1cc(-n2ccnc2)c2cccc(OCc3c(Cl)ccc(N(C)C(=O)CNC(=O)/C=C/c4ccc(C(=O)N(C)C)cc4)c3Cl)c2n1 | – | –
8.04 | 9.55 | Cc1cc(-n2ccnn2)c2cccc(OCc3c(Cl)ccc(N(C)C(=O)CNC(=O)/C=C/c4ccc(C(=O)N(C)C)cc4)c3Cl)c2n1 | – | –
8.18 | 9.64 | Cc1cc(-n2ccnc2)c2cccc(OCc3c(Cl)ccc(N(C)C(=O)CNC(=O)Nc4cccc(C(=O)Nc5ccncc5)c4)c3Cl)c2n1 | – | 56.8%
8.22 | 9.37 | Cc1cc(-n2ccnc2)c2cccc(OCc3c(Cl)ccc(-n4cccc4CNC(=O)/C=C/c4ccc(C(=O)NCc5ccccn5)cc4)c3Cl)c2n1 | – | –
8.48 | 9.74 | Cc1cc(-n2cccn2)c2cccc(OCc3c(Cl)ccc(N(C)C(=O)CNC(=O)/C=C/c4ccc(C(=O)N(C)C)cc4)c3Cl)c2n1 | – | –
7.77 | 9.38 | Cc1cc(-n2ccnc2)c2cccc(OCc3c(Cl)ccc(N(C)C(=O)CNC(=O)/C=C/c4ccc(C(=O)Nc5ccncc5)cc4)c3Cl)c2n1 | – | –
8.51 | 9.00 | CNC(=O)c1ccc(/C=C/C(=O)NCC(=O)N(C)c2ccc(C)c(COc3cccc4c(-c5ccccc5)cc(C)nc34)c2C)cc1 | – | –
– | – | N=C(N)NCCC[C@@H](N)C(=O)N[C@@H](CCCNC(=N)N)C(=O)N1CCC[C@H]1C(=O)N1C[C@H](O)C[C@H]1C(=O)NCC(=O)N[C@@H](Cc1cccs1)C(=O)N[C@@H](CO)C(=O)N1Cc2ccccc2C[C@@H]1C(=O)N1[C@H](C(=O)N[C@@H](CCCNC(=N)N)C(=O)O)C[C@@H]2CCCC[C@@H]21 [ICATIBANT] | 63.4% | –
